Experimental data taken from ChEMBL document CHEMBL4257518, “Inhibition of O-GlcNAc transferase (OGT) by peptidic hybrids” (Medchemcomm, 2018).
Activity calls are given as the source filed them. The calls are words filed in the database; no cut-off is given here. Side chains are listed from the residue outwards. Peptide text beside a SMILES is read from it. * marks the point of attachment. X3 = O=c1ccn([C@@H]2O[C@H](COCCOCCN*)[C@@H](O)[C@H]2O)c(=O)[nH]1; X2 = O=c1ccn([C@@H]2O[C@H](COCCN*)[C@@H](O)[C@H]2O)c(=O)[nH]1; X1 = O=c1ccn([C@@H]2O[C@H](CN*)[C@@H](O)[C@H]2O)c(=O)[nH]1; X4 = O=C(c1cc(=O)[nH]c2ccccc12)*; 4Amb = NCc1ccc(C(=O)O)cc1

Tests used:
[1] = target: T1, UDP-N-acetylglucosamine--peptide N-acetylglucosaminyltransferase 110 kDa subunit (Homo sapiens) (UniProt O15294); assay: Inhibition of OGT (unknown origin) at 1 mM using UDP-GlcNAc as substrate measured after 2 hrs by UDP-Glo luminescence assay relative to control
T1 sequence (whole entry): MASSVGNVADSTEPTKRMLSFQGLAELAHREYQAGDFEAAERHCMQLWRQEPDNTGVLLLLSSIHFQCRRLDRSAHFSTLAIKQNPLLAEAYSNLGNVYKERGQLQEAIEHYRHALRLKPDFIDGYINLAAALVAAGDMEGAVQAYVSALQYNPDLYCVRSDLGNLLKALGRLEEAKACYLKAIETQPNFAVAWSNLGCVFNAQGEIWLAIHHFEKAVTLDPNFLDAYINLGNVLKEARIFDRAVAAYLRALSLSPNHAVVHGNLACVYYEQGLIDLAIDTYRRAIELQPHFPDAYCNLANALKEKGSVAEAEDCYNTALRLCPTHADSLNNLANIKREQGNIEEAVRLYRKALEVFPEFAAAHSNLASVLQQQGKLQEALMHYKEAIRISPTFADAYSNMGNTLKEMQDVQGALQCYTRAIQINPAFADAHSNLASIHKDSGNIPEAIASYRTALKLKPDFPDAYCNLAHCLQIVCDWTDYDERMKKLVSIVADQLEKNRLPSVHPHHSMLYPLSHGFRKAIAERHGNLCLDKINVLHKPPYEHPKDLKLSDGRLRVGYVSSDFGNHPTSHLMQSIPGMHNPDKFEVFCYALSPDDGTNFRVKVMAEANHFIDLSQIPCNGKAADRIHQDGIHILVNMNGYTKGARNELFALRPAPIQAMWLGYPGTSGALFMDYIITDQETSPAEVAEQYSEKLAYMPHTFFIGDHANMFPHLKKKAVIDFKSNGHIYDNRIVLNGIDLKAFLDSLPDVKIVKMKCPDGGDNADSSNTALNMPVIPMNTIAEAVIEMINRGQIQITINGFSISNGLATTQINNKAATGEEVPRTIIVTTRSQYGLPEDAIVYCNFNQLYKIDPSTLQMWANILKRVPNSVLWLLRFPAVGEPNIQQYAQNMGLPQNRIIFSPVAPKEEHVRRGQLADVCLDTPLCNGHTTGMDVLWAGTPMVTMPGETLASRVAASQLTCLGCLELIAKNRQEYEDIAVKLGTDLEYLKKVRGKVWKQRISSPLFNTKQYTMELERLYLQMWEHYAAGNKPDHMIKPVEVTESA
Outline: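 Single-point OGT inhibition at 1 mM, read by UDP-Glo glycosyltransferase assay (UDP released from UDP-GlcNAc donor).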

[2] = target: T2, UDP-N-acetylglucosamine--peptide N-acetylglucosaminyltransferase 110 kDa subunit (Homo sapiens, UniProt O15294); assay: Inhibition of OGT (unknown origin) using UDP-GlcNAc as substrate measured after 2 hrs by UDP-Glo luminescence assay
T2 sequence (O15294 whole entry): T1 sequence (whole entry)

[3] = target: T1, UDP-N-acetylglucosamine--peptide N-acetylglucosaminyltransferase 110 kDa subunit (Homo sapiens); assay: Competitive inhibition of OGT (unknown origin) at 0.5 mM in presence of RBL_2_410_422 peptide by microarray analysis
Outline: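 Peptide microarray with immobilized RBL-2_410–422 as OGT acceptor; inhibitor peptide present at 0.5 mM, water in parallel control. O-GlcNAcylation followed in real time by FITC-labelled antibody binding to O-GlcNAcylated RBL-2_410–422.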

Molecule	inhibition [1] [%]	other results
Nc1ccc(CNC(=O)c2cc(=O)[nH]c3ccccc23)cc1	90	
NS(=O)(=O)c1ccc(CNC(=O)c2cc(O)nc3ccccc23)cc1	90	
CC(C)[C@H](NC(=O)[C@@H](N)CCCNC(=N)N)C(=O)N1CCC[C@H]1C(=O)N[C@@H](CO)C(=O)N[C@@H](CCC(=O)NCCOC[C@H]1O[C@@H](n2ccc(=O)[nH]c2=O)[C@H](O)[C@@H]1O)C(=O)N[C@@H](CCC(N)=O)C(=O)N[C@@H](CO)C(N)=O (H-RVPSE(X2)QS-NH2)		IC50 [2]: > 1000 µM
CCOC(=O)CCCNC(=O)c1cc(=O)[nH]c2ccccc12	90	
CC(C)[C@H](NC(=O)[C@@H](N)CS)C(=O)N[C@H](C(=O)N1CCC[C@H]1C(=O)N[C@H](C(=O)N[C@@H](CCC(=O)NC[C@H]1O[C@@H](n2ccc(=O)[nH]c2=O)[C@H](O)[C@@H]1O)C(=O)N[C@H](C(=O)N[C@@H](C)C(N)=O)[C@@H](C)O)C(C)C)[C@@H](C)O (H-CVTPVE(X1)TA-NH2)		IC50 [2]: 297 µM
CC(C)[C@H](NC(=O)[C@@H](N)CS)C(=O)N[C@H](C(=O)N1CCC[C@H]1C(=O)N[C@H](C(=O)N[C@@H](CCC(=O)NCCOC[C@H]1O[C@@H](n2ccc(=O)[nH]c2=O)[C@H](O)[C@@H]1O)C(=O)N[C@H](C(=O)N[C@@H](C)C(N)=O)[C@@H](C)O)C(C)C)[C@@H](C)O (H-CVTPVE(X2)TA-NH2)		IC50 [2]: > 1000 µM
O=C(O)c1ccc(CNC(=O)c2cc(=O)[nH]c3ccccc23)cc1	90	
CC(C)[C@H](NC(=O)[C@@H](N)CS)C(=O)N[C@H](C(=O)N1CCC[C@H]1C(=O)N[C@H](C(=O)N[C@@H](CCC(=O)NCCOCCOC[C@H]1O[C@@H](n2ccc(=O)[nH]c2=O)[C@H](O)[C@@H]1O)C(=O)N[C@H](C(=O)N[C@@H](C)C(N)=O)[C@@H](C)O)C(C)C)[C@@H](C)O (H-CVTPVE(X3)TA-NH2)		IC50 [2]: 493 µM
O=C(O)CCCNC(=O)c1cc(=O)[nH]c2ccccc12	90	
Nc1ccccc1CNC(=O)c1cc(=O)[nH]c2ccccc12	90	
CCOC(=O)C1CCC(CNC(=O)c2cc(=O)[nH]c3ccccc23)CC1 (stereo unspecified)	90	
CC(C)(C)OC(=O)CCNC(=O)c1cc(=O)[nH]c2ccccc12	90	
O=C(NCc1ccccc1)c1cc(O)nc2ccccc12	90	
CCOC(=O)c1ccc(CNC(=O)c2cc(=O)[nH]c3ccccc23)cc1	90	
O=C(NCC1CCC(C(=O)O)CC1)c1cc(=O)[nH]c2ccccc12 (stereo unspecified)	90	
COc1ccc(CNC(=O)c2cc(=O)[nH]c3ccccc23)cc1OC	90	

Molecule	inhibition [1] [%]	other results
CC(C)[C@H](NC(=O)[C@@H](N)CS)C(=O)N[C@H](C(=O)N1CCC[C@H]1C(=O)N[C@H](C(=O)N[C@@H](CCCCNC(=O)c1ccc(CNC(=O)c2cc(=O)[nH]c3ccccc23)cc1)C(=O)N[C@H](C(=O)N[C@@H](C)C(N)=O)[C@@H](C)O)C(C)C)[C@@H](C)O (H-CVTPVK([4Amb-X4])TA-NH2)		IC50 [2]: 117 µM
O=C(NCc1ccccc1Cl)c1cc(O)nc2ccccc12	90	
O=C(O)CCNC(=O)c1cc(=O)[nH]c2ccccc12	90	
CCc1nnc(NC(=O)c2cc(=O)[nH]c3ccccc23)s1	90	
O=C(NCc1ccc2c(c1)OCCO2)c1cc(=O)[nH]c2ccccc12	90	
O=C(O)CNC(=O)c1cc(=O)[nH]c2ccccc12	90	
H-KENSPCVTPVATA-OH		inhibition [3]: Active
O=C(O)CCNC(=O)c1ccc(NC(=O)c2cc(=O)[nH]c3ccccc23)cc1	90	
COc1ccc(CNC(=O)c2cc(=O)[nH]c3ccccc23)cc1	90	
H-CVTPVATA-NH2		IC50 [2]: 385 µM
H-RVPSAQS-NH2		IC50 [2]: 193 µM
O=C(O)c1cc(O)nc2ccccc12	90	
CC(C)(C)OC(=O)CNC(=O)c1cc(=O)[nH]c2ccccc12	90	
CC(C)[C@H](NC(=O)[C@@H](N)CCCNC(=N)N)C(=O)N1CCC[C@H]1C(=O)N[C@@H](CO)C(=O)N[C@@H](CCC(=O)NC[C@H]1O[C@@H](n2ccc(=O)[nH]c2=O)[C@H](O)[C@@H]1O)C(=O)N[C@@H](CCC(N)=O)C(=O)N[C@@H](CO)C(N)=O (H-RVPSE(X1)QS-NH2)		IC50 [2]: > 1000 µM
CCNC(=O)CCNC(=O)c1ccc(NC(=O)c2cc(=O)[nH]c3ccccc23)cc1	90	
